Results: paper PMC5269645 (Journal of the American Chemical Society, 2016)
Where two headings read alike, the source gives them in different places.

What was measured:
[1] = target: T1, BtGH99 (Bacteroides thetaiotaomicron, UniProt Q8A109); conditions: read-out: KD values, BtGH99; ITC; cited from earlier work
T1 sequence (Q8A109 18-382): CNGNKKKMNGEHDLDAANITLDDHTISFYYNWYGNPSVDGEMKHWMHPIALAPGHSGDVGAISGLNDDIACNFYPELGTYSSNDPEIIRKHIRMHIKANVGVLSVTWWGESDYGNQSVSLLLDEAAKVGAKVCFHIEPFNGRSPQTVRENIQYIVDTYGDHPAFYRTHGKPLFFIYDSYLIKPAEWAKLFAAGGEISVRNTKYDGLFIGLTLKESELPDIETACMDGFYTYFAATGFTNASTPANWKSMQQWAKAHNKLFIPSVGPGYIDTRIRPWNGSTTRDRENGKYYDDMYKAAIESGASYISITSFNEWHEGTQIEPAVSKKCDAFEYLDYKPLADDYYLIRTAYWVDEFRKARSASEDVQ

[2] = target: BxGH99; conditions: read-out: KD values, BxGH99; ITC; cited from earlier work
[3] = target: rat endomannosidase; conditions: read-out: IC50, rat endomannosidase; inhibition of cleavage of 14C-labeled GlcMan9GlcNAc; cited from earlier work
[4] = system: various glycosidases; conditions: cited from earlier work
[5] = target: T1, BtGH99; assay: 2D NMR; format: binding
Method in brief: (§1)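 1H–15N SOFAST-HMQC spectra of 15N-labeled enzyme (average 58 μM) recorded for 1 h at 298 K in 50 mM potassium phosphate pH 7.0, 50 mM KCl, 5% D2O. Active-site Arg Nε-Hε peak (R295, Bx numbering) served as reporter. Bound fraction from peak intensities at several protein/ligand ratios, fitted against free ligand for KD. Duplicate points; Monte Carlo error propagation (n = 10 000), standard deviation.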

[6] = target: T2, BxGH99 (Bacteroides xylanisolvens, UniProt D6D1V7); assay: 2D NMR; format: binding
T2 sequence (D6D1V7 13-380): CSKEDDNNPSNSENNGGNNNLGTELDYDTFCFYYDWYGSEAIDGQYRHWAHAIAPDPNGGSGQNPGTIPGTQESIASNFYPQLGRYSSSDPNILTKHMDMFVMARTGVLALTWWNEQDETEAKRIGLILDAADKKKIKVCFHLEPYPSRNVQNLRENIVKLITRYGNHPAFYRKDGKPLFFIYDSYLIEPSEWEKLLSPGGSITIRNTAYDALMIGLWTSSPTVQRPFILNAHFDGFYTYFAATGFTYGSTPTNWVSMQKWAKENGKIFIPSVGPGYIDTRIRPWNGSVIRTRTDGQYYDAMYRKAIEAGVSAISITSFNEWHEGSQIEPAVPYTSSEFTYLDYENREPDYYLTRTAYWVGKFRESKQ
Method in brief: as §1

Compound: OC[C@H]1CNCC(O[C@H]2O[C@H](CO)[C@@H](O)[C@H](O)[C@H]2O)[C@@H]1O (stereo partly drawn) [compound 2, GlcIFG]
- Kd [1]: 0.63 µM

Compound: OC[C@H]1CNCC(O[C@H]2O[C@H](CO)[C@@H](O)[C@H](O)[C@@H]2O)[C@@H]1O (stereo partly drawn) [compound 3, ManIFG]
- Kd [1]: 0.14 µM
- Kd [2]: 0.27 µM

Compound: OC[C@H]1OCC[C@@H](O[C@H]2O[C@H](CO)[C@@H](O)[C@H](O)[C@H]2O)[C@@H]1O [compound 4, GlcddMan]
- IC50 [3]: 3.8 µM

Compound: OC[C@H]1CNC(O)[C@@H](O)[C@@H]1O (stereo partly drawn) [noeuromycin]
- times more tightly bound than isofagomine [4]: 2–4000 times

Compound: OC[C@H]1O[C@H](O[C@@H]2C=CO[C@H](CO)[C@H]2O)[C@@H](O)[C@@H](O)[C@@H]1O [compound 7, α-D-Mannopyranosyl-(1→3)-1,5-anhydro-2-deoxy-D-arabino-hex-1-enitol]
- Kd [5]: 15 ± 1.9 µM
- Kd [6]: 111 ± 11 µM

Compound: OC[C@H]1NC[C@@H](O)[C@@H](O[C@H]2O[C@H](CO)[C@@H](O)[C@H](O)[C@H]2O)[C@@H]1O [compound 1, GlcDMJ]
- Kd [1]: 24 µM
- IC50 [3]: 1.7 µM

Compound: OC[C@H]1OCC[C@@H](O[C@H]2O[C@H](CO)[C@@H](O)[C@H](O)[C@@H]2O)[C@@H]1O [compound 5, α-D-Mannopyranosyl-(1→3)-1,2-dideoxy-D-mannopyranose]
- Kd [5]: 53 ± 5 µM
- Kd [6]: 221 ± 11 µM
- affinity relative to ManGlucal, fold worse, BxGH99 ([6]; ratio of KD values): 8 fold
